# Data from article PMC5573236 (Oncogene, 2008).
# Legend:
# LNCaP cells [1] = test: MTT proliferation assay, LNCaP cells; format: cell-based
# PC-3 cells = test: MTT proliferation assay, PC-3 cells; format: cell-based; details: 72 h, same concentrations as used on LNCaP cells
# Procedure, shortened: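 Cells were grown in phenol-red-free RPMI 1640 with 10% FBS, 37 °C, 5% CO2, and seeded at 10 000/well. Test compound or free hormone at matched concentrations was added 24–48 h after plating; the PC-3 exposure was 72 h. MTT read-out: medium removed, DMSO solubilisation, absorbance 550 nm. Single triplicate experiment, representative of three.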
# androgen receptor (AR) = test: Western blot of AR protein levels in LNCaP cells; format: cell-based; details: 72 h, increasing concentrations that inhibited proliferation
# LNCaP cells [2] = test: Cell cycle profile by flow cytometry; format: cell-based; details: 72 h, propidium iodide staining
# Procedure, shortened: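 LNCaP cells kept at 37 °C, 5% CO2, in phenol-red-free RPMI 1640 with 10% FBS. Plated at 30 000 cells per cm2 and treated from 24–48 h after plating. Trypsinised, pelleted at 250 g for 5 min, fixed in 70% ethanol and held at −20 °C. Just before acquisition, stained with 3.4 mM sodium citrate, 0.3% Triton X-100, propidium iodide 0.1 mg/ml and RNase A 20 μg/ml, then run on a flow cytometer.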
# MCF-7 cells = test: MTT proliferation assay, MCF-7 cells; format: cell-based; details: same concentrations as used for Protac-B
# T47D cells = test: MTT proliferation assay, T47D cells; format: cell-based; details: same concentrations as used for Protac-B
# [3] = system: estrogen receptor-α (ERα); details: estradiol stimulation; ref Pink and Jordan, 1996; cited from earlier work
# [4] = target: VHL-Elongin B-Elongin C protein complex (Homo sapiens, UniProt P40337+Q15369+Q15370); test: Fluorescence polarization competitive binding assay with VHL; details: FP competition assay; negative control
compound,measurement,setting,value
Leu-Ala-Pro(OH)-Tyr-Ile-Gly-Gly-(D-Arg)9 [Protac-AA],"increase of activity (IC50, LNCaP) over Protac-A",LNCaP cells [1]; 72 h and 144 h,three to seven
same,effect on proliferation of PC-3 cells,PC-3 cells,not affected
same,AR protein levels in LNCaP cells,androgen receptor (AR),reduced
same,cell cycle effect in LNCaP cells,LNCaP cells [2],cell cycle arrest in G1
"C[C@]12CCC(=O)C[C@@H]1CC[C@@H]1[C@@H]2CC[C@]2(C)[C@@H](O)CC[C@@H]12 [DHT, dihydroxytestosterone]",effect on LNCaP cell proliferation,LNCaP cells [1]; DHT used at the IC50 of Protac-A (12.5 μM),no effect
"C[C@]12CC[C@@H]3c4ccc(O)cc4CC[C@H]3[C@@H]1CC[C@@H]2O [estradiol, 17β-estradiol]",effect on proliferation of MCF-7 cells,MCF-7 cells,no effect
same,effect on proliferation of T47D cells,T47D cells,no effect
same,decrease in ERα levels,[3],approximately 50%
H-Leu-Ala-Ala-Tyr-Ile-Gly-Gly-[D-Arg]9-OH [mutant pentapeptide-G-G-(Arg)9],binding to VHL,[4],did not detectably bind
